The source of these data is ChEMBL document CHEMBL3861960, “Leoligin, the Major Lignan from Edelweiss (Leontopodium nivale subsp. alpinum), Promotes Cholesterol Efflux from THP-1 Macrophages” (J Nat Prod, 2016).

Experiment [1] in a line: Upregulation of ABCG1 mRNA expression in human THP1 cells at 10 uM after 24 hrs by qPCR method relative to control. Format: functional, cell-based. Particulars: THP-1. In a few lines: (§1)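 THP-1 macrophages treated for 24 h with 10 μM compound, 10 μM pioglitazone or DMSO. Total RNA extracted and converted to cDNA; ABCA1 or ABCG1 measured by SYBR Green qPCR and expressed relative to 18S. Mean ± SD of four independent experiments; one-way ANOVA with Bonferroni test against DMSO.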
In general terms: Real-time PCR tracks product formation cycle by cycle.

The nature of experiment [2]: Upregulation of ABCA1 mRNA expression in human THP1 cells at 10 uM after 24 hrs by qPCR method relative to control. Format: functional, cell-based. Particulars: THP-1. In outline: as §1

Calls of active or inactive are those of the source. The calls are words filed in the database; no cut-off is given here.

As to `CCc1ccc(CCOc2ccc(CC3SC(=O)NC3=O)cc2)nc1` (configuration not stated), the result in experiment [1] and in experiment [2] was Active.
